Test results from BindingDB's records for doi:10.1021/acs.jmedchem.9b01313 (Anhui Medical University, 2019).

Each molecule was assayed against Hypoxia-inducible factor 1-alpha (Homo sapiens, UniProt Q16665) (assay: Inhibition of HIF1alpha transcriptional activity in hypoxia-induced human HCCLM3 cells co-transfected with luciferase reporter plasmid containing five copies of HREs and pRL-SV40 plasmid encoding Renilla luciferase incubated with compound under normoxia for 1 hr followed by hypoxia induction and measured after 24 hrs by HRE-dependent dual luciferase reporter gene assay).
Summary of the method: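 LM3 cells co-transfected with firefly luciferase reporter carrying five HRE copies plus pRL-SV40 Renilla plasmid; after transfection treated and kept under hypoxia; firefly luminescence normalized to Renilla. Single-point inhibition rate at 10 μM; IC50 for selected compounds.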

Hypoxia-inducible factor 1-alpha, sequence (Q16665 whole entry): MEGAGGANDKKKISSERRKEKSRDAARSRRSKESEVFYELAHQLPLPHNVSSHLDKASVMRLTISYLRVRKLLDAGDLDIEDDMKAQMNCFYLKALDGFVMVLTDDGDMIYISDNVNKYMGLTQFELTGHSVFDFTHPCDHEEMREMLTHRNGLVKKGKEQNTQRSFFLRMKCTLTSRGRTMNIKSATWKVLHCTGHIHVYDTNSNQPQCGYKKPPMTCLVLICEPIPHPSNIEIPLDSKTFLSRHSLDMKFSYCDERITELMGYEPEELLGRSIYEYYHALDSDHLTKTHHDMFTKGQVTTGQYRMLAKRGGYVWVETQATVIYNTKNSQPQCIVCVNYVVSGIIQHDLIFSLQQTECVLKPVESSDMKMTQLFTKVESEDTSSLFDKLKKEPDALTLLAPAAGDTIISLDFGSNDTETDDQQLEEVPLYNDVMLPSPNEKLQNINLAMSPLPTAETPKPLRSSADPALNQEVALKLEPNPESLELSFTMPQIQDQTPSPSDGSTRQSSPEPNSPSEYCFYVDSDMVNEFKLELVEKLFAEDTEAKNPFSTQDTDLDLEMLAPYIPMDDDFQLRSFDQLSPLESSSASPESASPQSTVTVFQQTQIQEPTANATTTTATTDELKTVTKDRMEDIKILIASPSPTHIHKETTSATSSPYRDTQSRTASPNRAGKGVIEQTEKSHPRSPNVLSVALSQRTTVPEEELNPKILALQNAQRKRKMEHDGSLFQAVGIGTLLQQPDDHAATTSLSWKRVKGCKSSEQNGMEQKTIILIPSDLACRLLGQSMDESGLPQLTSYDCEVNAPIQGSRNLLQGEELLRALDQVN

SMILES | IC50 [µM]
O=C(NCCc1ccncc1)c1nccc(-c2ccccc2)n1 | 10
O=C(NCCc1ccccc1)c1ccc(-c2ccccc2)cn1 | 4.56
O=C(NCCc1ccccc1Cl)c1ccc(-c2ccccc2)cc1 | 2.87
Nc1ccc(CCNC(=O)c2ccc(-c3ccccc3)cn2)cc1 | 11.6
Cc1nc(C(=O)NCCc2ccccc2)cs1 | 55.7
O=C(NCCc1ccncc1)c1ccc(-c2ccccc2)cn1 | 13.8
O=C(NCCc1cccc(Cl)c1)c1ccc(-c2ccccc2)cn1 | 9.84
O=C(NCCc1ccccc1F)c1ccc(-c2ccoc2)cn1 | 4.24
O=C(NCCc1ccccc1Cl)c1ccc(-c2ccccc2)cn1 | 9.84
O=C(NCCc1ccncc1)c1nnc(-c2ccccc2)o1 | 7.32

Other lines, results leading:

IC50 [µM] | SMILES
8.53 | N#Cc1ccccc1-c1ccc(C(=O)NCCc2ccccc2F)nc1
3.08 | COC(=O)c1ccc(O)c(NC(=O)COc2ccc(C34CC5CC(CC(C5)C3)C4)cc2)c1
2.48 | O=C(NCCc1ccccc1F)c1ccc(-c2cccs2)cn1
2.16 | O=C(NCCc1ccccc1F)c1ccc(-c2ccccc2F)cn1
0.32 | COc1ccccc1-c1ccc(C(=O)NCCc2ccccc2F)nc1
0.93 | O=C(NCCc1ccccc1F)c1ccc(-c2ccccc2)cn1
1.41 | O=C(NCCc1ccccc1F)c1ccc(-c2ccsc2)cn1
